ChEMBL document CHEMBL3868585, “Absolute Configuration of Dihydro-β-agarofuran Sesquiterpenes from Maytenus jelskii and Their Potential Antitumor-Promoting Effects” (J Nat Prod, 2016)

Experiments:
Assay type in all cases: cell-based
Conditions in all cases: human gammaherpesvirus 4
Raji [1] = assay: Inhibition of TPA-induced EBV-early antigen activation in human Raji cells assessed as cell viability at 1000 molar ratio per TPA after 48 hrs by trypan blue staining method
Outline: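 Raji cells treated 48 h at 37 °C with n-butyric acid (4 mmol), TPA (32 pmol) and test compound in DMSO at 1000 mol ratio/TPA; viability determined by Trypan Blue staining.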

Raji [2] = assay: Inhibition of TPA-induced EBV-early antigen activation in human Raji cells assessed as remaining activity at 100 molar ratio per TPA after 48 hrs by immunofluorescence method relative to TPA
Outline: (§1)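 Raji cells (EBV genome-carrying, virus nonproducer) grown in RPMI1640 with 10% FBS; 1 × 10^6 cells incubated 48 h at 37 °C in 1 mL medium with n-butyric acid (4 mmol), TPA (32 pmol) in DMSO, and test compound in 5 μL DMSO at 10, 100, 500 or 1000 mol ratio/TPA. EA-positive cells detected by indirect immunofluorescence with NPC patient serum, ≥500 cells counted; triplicates, expressed relative to butyrate+TPA control (100%).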

Raji [3] = assay: Inhibition of TPA-induced EBV-early antigen activation in human Raji cells after 48 hrs by immunofluorescence method relative to TPA; outline: as §1
Raji [4] = assay: Inhibition of TPA-induced EBV-early antigen activation in human Raji cells at 10 molar ratio per TPA after 48 hrs by immunofluorescence method relative to TPA; outline: as §1
Raji [5] = assay: Inhibition of TPA-induced EBV-early antigen activation in human Raji cells at 500 molar ratio per TPA after 48 hrs by immunofluorescence method relative to TPA; outline: as §1
Raji [6] = assay: Inhibition of TPA-induced EBV-early antigen activation in human Raji cells at 100 molar ratio per TPA after 48 hrs by immunofluorescence method relative to TPA; outline: as §1
Raji [7] = assay: Inhibition of TPA-induced EBV-early antigen activation in human Raji cells at 1000 molar ratio per TPA after 48 hrs by immunofluorescence method relative to TPA; outline: as §1

| SMILES | Cell viability (Raji [1]) [%] | Activity (Raji [2]) [%] | inhibition (Raji [3]) | inhibition (Raji [4]) [%] | inhibition (Raji [5]) [%] | inhibition (Raji [6]) [%] | inhibition (Raji [7]) [%] |
| --- | --- | --- | --- | --- | --- | --- | --- |
| CC(=O)O[C@H]1[C@H](OC(=O)c2ccccc2)[C@@]2(C)[C@@H](OC(=O)/C=C/c3ccccc3)[C@@H](O)[C@@H]3[C@@H](OC(C)=O)[C@]2(OC3(C)C)[C@@](C)(O)[C@H]1OC(C)=O | > 60 | 88.6 | Dose-dependent effect |  |  |  |  |
| CC(=O)O[C@H]1[C@H](OC(=O)c2ccccc2)C[C@](C)(O)[C@]23OC(C)(C)[C@H](C[C@H](OC(=O)c4ccco4)[C@]12C)[C@H]3OC(=O)c1ccccc1 | > 60 |  | Dose-dependent effect |  |  |  |  |
| CC(=O)O[C@H]1[C@H](OC(=O)c2ccco2)[C@@]2(C)[C@@H](OC(=O)c3ccccc3)C[C@@H]3C[C@]2(OC3(C)C)[C@@](C)(O)[C@H]1OC(C)=O | > 60 |  | Dose-dependent effect |  |  |  |  |
| CC(=O)O[C@H]1[C@H](OC(=O)c2ccccc2)[C@@]2(C)[C@@H](OC(=O)/C=C/c3ccccc3)[C@@H](O)[C@@H]3C[C@]2(OC3(C)C)[C@@](C)(O)[C@H]1OC(C)=O | > 60 |  | Dose-dependent effect |  |  |  |  |
| CC(=O)O[C@@H]1C[C@](C)(O)[C@@]23C[C@@H](C[C@H](OC(=O)/C=C/c4ccccc4)[C@]2(C)[C@H]1OC(=O)c1ccco1)C(C)(C)O3 | > 60 |  | Dose-dependent effect |  |  |  |  |
| CC(=O)O[C@@H]1[C@H](O)[C@@H](C)[C@]23OC(C)(C)[C@H]([C@H](OC(C)=O)[C@H](OC(=O)c4ccccc4)[C@]2(C)[C@H]1OC(=O)c1ccccc1)[C@H]3OC(C)=O | > 60 | 79.5 | Dose-dependent effect |  |  |  |  |
| CC(=O)O[C@@H]1C[C@](C)(O)[C@@]23C[C@@H](C[C@H](OC(=O)c4ccccc4)[C@]2(C)[C@H]1OC(=O)c1ccco1)C(C)(C)O3 | > 60 |  | Dose-dependent effect |  |  |  |  |
| CC1(C)O[C@]23C[C@H]1C[C@H](OC(=O)c1ccccc1)[C@]2(C)[C@@H](OC(=O)c1ccco1)CC[C@]3(C)O | > 60 |  | Dose-dependent effect |  |  |  |  |
| CC(=O)O[C@H]1[C@H](OC(=O)c2ccccc2)[C@@]2(C)[C@@H](OC(=O)/C=C/c3ccccc3)C[C@]3(O)C[C@]2(OC3(C)C)[C@@](C)(O)[C@H]1OC(C)=O | > 60 |  | Dose-dependent effect |  |  |  |  |
| CC(=O)O[C@@H]1[C@H](OC(C)=O)[C@@H](C)[C@@]23C[C@@H](C[C@H](OC(=O)c4ccccc4)[C@]2(C)[C@H]1OC(=O)c1ccco1)C(C)(C)O3 | > 60 |  | Dose-dependent effect |  |  |  |  |
| CC(=O)O[C@@H]1[C@H](O)[C@@H](C)[C@]23OC(C)(C)[C@H]([C@H](OC(C)=O)[C@H](OC(=O)c4ccccc4)[C@]2(C)[C@H]1OC(=O)c1ccoc1)[C@H]3OC(C)=O | > 60 | 87 | Dose-dependent effect |  |  |  |  |
| CC(=O)O[C@@H]1[C@H](O)[C@@H](C)[C@]23OC(C)(C)[C@H]([C@H](OC(C)=O)[C@H](OC(=O)c4ccccc4)[C@]2(C)[C@H]1OC(=O)c1ccccc1)[C@H]3O | > 60 | 76.3 | Dose-dependent effect | 2.2 | 69.9 | 23.7 | 100 |
| CC(=O)OC[C@]12[C@@H](OC(=O)c3ccco3)C[C@@H]3[C@@H](OC(=O)c4ccccc4)[C@]1(OC3(C)C)[C@@](C)(O)C[C@@H](OC(C)=O)[C@@H]2OC(C)=O | > 60 | 81.9 | Dose-dependent effect |  |  |  |  |
| CC(=O)O[C@H]1[C@H](OC(=O)c2ccccc2)[C@@]2(C)[C@@H](OC(=O)/C=C/c3ccccc3)C[C@@H]3[C@@H](OC(C)=O)[C@]2(OC3(C)C)[C@@](C)(O)[C@H]1OC(=O)c1cccnc1 | > 60 |  | Dose-dependent effect |  |  |  |  |
| CC(=O)O[C@H]1[C@H](OC(=O)c2ccccc2)[C@@]2(C)[C@@H](OC(=O)/C=C/c3ccccc3)[C@@H](O)[C@@H]3[C@@H](O)[C@]2(OC3(C)C)[C@@](C)(O)[C@H]1OC(C)=O | > 60 | 85 | Dose-dependent effect |  |  |  |  |
| CC(=O)O[C@@H]1[C@H](O)[C@@H](C)[C@]23OC(C)(C)[C@H](C[C@H](OC(=O)/C=C/c4ccccc4)[C@]2(C)[C@H]1OC(=O)c1ccccc1)[C@H]3OC(C)=O | > 60 |  | Dose-dependent effect |  |  |  |  |
| CC(=O)O[C@@H]1[C@H](O)[C@@H](C)[C@]23OC(C)(C)[C@H](C[C@H](OC(=O)/C=C/c4ccccc4)[C@]2(C)[C@H]1OC(=O)c1ccccc1)[C@H]3O | > 60 |  | Dose-dependent effect |  |  |  |  |
| CC(=O)O[C@H]1[C@H](OC(=O)c2ccccc2)C[C@](C)(O)[C@]23OC(C)(C)[C@H](C[C@H](OC(=O)c4ccco4)[C@]12CO)[C@H]3OC(=O)c1ccccc1 | > 60 | 82.2 | Dose-dependent effect |  |  |  |  |
| CC(=O)O[C@H]1[C@@H]2C[C@@]3(OC2(C)C)[C@](C)([C@H]1OC(=O)c1ccccc1)[C@@H](OC(=O)c1ccccc1)[C@H](OC(C)=O)[C@H](OC(C)=O)[C@]3(C)O | > 60 | 79.3 | Dose-dependent effect |  |  |  |  |
| CC(=O)O[C@@H]1[C@H](O)[C@@H](C)[C@]23OC(C)(C)[C@H](C[C@H](OC(=O)c4ccccc4)[C@]2(C)[C@H]1OC(=O)c1ccccc1)[C@H]3OC(C)=O | > 60 | 81 | Dose-dependent effect |  |  |  |  |
